In PubChem BioAssay AID463104 (Sanford-Burnham Center for Chemical Genomics, 2010) one finds activation data, which are given here for 87 compounds.

Out of some 330,000 compounds screened, about 1,100 (0.33%) were called active. The list comes from a sample in which actives are over-represented; it also holds similar structures and randomly drawn compounds. Values without a mark were called inactive.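 Rule for the calls: active = versus positive control, 20 µM dose yields 30% or more activation; inactive = the rest.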

This assay in a line: IRE1-XBP1 pathway stimulators – cell-based, CHO-XBP1 luciferase reporter, luminescence, uHTS, primary screen (AID 463104).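 Note: 100% = tunicamycin at 10 µg/mL and 0% = DMSO only wells.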 As to conditions: IRE1-XBP1 UPR activation, at 20 µM, active compounds read high, percent of tunicamycin response, DMSO as zero. The procedure, abridged:
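Material: CHO-XBP1 cells stably carrying IRE1-XBP1-driven luciferase reporter / Amount: 1000 cells per well / Compound: 20 µM, 1% DMSO / Times: 6 h treatment, 37 °C / Detection: luciferase luminescence / Measure: % activation of reporter signal versus tunicamycin and DMSO controls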
Regarding `Cc1cc(NC(=O)COc2ccccc2C#N)no1`, the activation was 6.89%.
As for `Cc1cc(NC(=O)Nc2c[nH]c(=O)[nH]c2=O)ccc1Br`, the activation is -0.89%.
Regarding `O=C(COc1ncnc2ccccc12)NC(=O)NCc1ccccc1`, the activation was -0.7%.
The figure for `CS(=O)(=O)N(CC(=O)N/N=C/c1ccccn1)c1ccc(Oc2ccccc2)cc1` is 1.21%; for `COCCNC(=O)c1ccc(Cn2c(SCC(=O)NCC3CCCO3)nc3ccc(Br)cc3c2=O)cc1` (configuration not stated) it is -6.18%; for `Cc1ccc(NC(=O)COc2ccc(/C=C3/NC(=O)NC3=O)cc2)cc1` it is -3.85%.
Under `COc1cc(NC(=O)CSc2nnc3ccc(-c4ccncc4)nn23)cc(OC)c1` stands 4.51%; under `CCOc1ccccc1C1CC(c2cccc(NS(C)(=O)=O)c2)=NN1C(=O)c1ccccc1` (configuration not stated), -3.45%; under `CCCc1ccc(OCc2ccc(C(=O)N/N=C/c3cccc([N+](=O)[O-])c3)o2)c(OC)c1`, 35.5% (active).
Regarding `CCN1C(=O)N[C@@H](c2ccccc2)[C@H](C(C)=O)[C@H]1C`, the activation was 34.5% (active).
The figure for `C=CC[C@@H](CC(=O)N[C@H](CO)Cc1ccccc1)C(=O)N[C@H](C)COC(=O)[C@@H](CC=C)Cc1ccc(F)cc1` is -2.99%; for `COc1ccc(C(=O)OCC(=O)N2CC(=O)Nc3ccccc32)cc1Br` it is 0.2%.
Under `CN(C)CCCN(C(=O)c1ccc(S(=O)(=O)N2CCCc3ccccc32)cc1)c1nc2ccc(F)cc2s1` stands 20.8%.
Under `c1ccc2c(c1)C(=NC1CCCCC1)NC2=NC1CCCCC1` stands 3.14%; under `O=C(NC1CC1)c1ccc(-c2ccccc2)cc1`, 0.87%; under `CSc1ncc(Sc2ccccc2)c(C(=O)O)n1`, -3.45%.
Regarding `O=C(Nc1nnc(-c2ccccc2F)s1)c1ccccc1F`, the activation is 4.27%.
The figure for `COCCCNC(=O)[C@H]1N2C(=O)c3ccccc3C2SC1(C)C` (some centres not stated) is 5.98%.
The figure for `Cc1ccc(OCC(=O)Nc2ccc(C(=O)O)cc2NC(=O)COc2ccc(C)c(C)c2)cc1C` is -6.86%; for `CCOC(=O)c1c(NC(=O)CCl)sc(C(=O)N(CC)CC)c1C` it is 11.5%.
Take `Cc1ccc(SC(=O)COc2ccc(C)c(C)c2)cc1`: the activation is 65.8% (active).
Turning to `Cc1ccc(S(=O)(=O)/N=C(/Nc2ccccn2)c2ccc(Cl)cc2)cc1`, the activation was 1.88%.
Turning to `CCN(CC(=O)NCC(=O)Nc1cccc(C)c1C)Cc1ccccc1`, the activation was -5.66%.
As to `CCOC(=O)C1=C(O)/C(=C/c2ccc(OCC(=O)Nc3ccc(C)cc3)cc2)N=C1C`, the activation was 51.4% (active).
The figure for `CCOC(=O)C(C)n1cnc2c(nnn2-c2cccc(OC)c2)c1=O` (configuration not stated) is -2.11%; for `Cc1[nH]c(=O)c(C(=O)/C=C/c2ccccc2)c2c1CCCC2` it is -0.32%; for `CCOC(=O)N1CCN(C(=O)Cn2cnc3ccccc3c2=O)CC1` it is -3.17%.
Under `COC(=O)c1c(NC(=O)CN2CCN(S(=O)(=O)c3ccccc3[N+](=O)[O-])CC2)sc2c1CCC(C)C2` (configuration not stated) stands -0.95%; under `CCN(CC)CCn1c(/N=C/c2cc(Br)ccc2O)nc2ccccc21`, -2.54%.
The figure for `COc1cccc(NC(=O)C(Sc2nnnn2C)c2ccccc2)c1` (configuration not stated) is -3.49%.
Consider `CCn1c(SCC(=O)NNC(=O)c2ccc(OC)cc2)nnc1C(C)C`, for which the activation was -2.62%.
Under `O=C(Nc1ccc2nc3n(c(=O)c2c1)CCCCC3)c1ccccc1Cl` stands 45.2% (active); under `Cc1ccc(C)c(NC(=O)c2ccc3nccnc3c2)c1`, 0.85%; under `Cc1cc(NC(=O)CSc2nnc(-c3ccco3)n2N)no1`, 1.89%.
Under `CC(C)N(C(=O)[C@H]1C[C@H](CC(=O)NCCC2=CCCCC2)C(=O)N2CCc3c([nH]c4cc(CCC(=O)N(C)C)ccc34)[C@]12C)C(C)C` stands -2.39%; under `O=S(=O)(c1ccc(-c2ccno2)s1)N1CCCCC1`, -1.02%.
The figure for `COc1ccccc1N=Cc1c(O)c2ccccc2oc1=O` is 120% (active); for `CC12CN(NC(=O)c3ccc(Cl)cc3)C3(C#N)CC1CCC23C` (configuration not stated) it is -2.37%.
Take `COc1cccc(Cn2cc(/C=N/NC(=O)c3cc(O)cc(O)c3)c3ccccc32)c1`: the activation was -0.87%.
Under `O=C(Nc1ccc2nc3n(c(=O)c2c1)CCCC3)c1ccc(Cl)nc1` stands 2.35%.
With `Cn1c(SCC(=O)N/N=C/c2ccc(O)c(O)c2)nc2ccccc21`, the activation is 20.8%.
Under `Nc1nc(CC(=O)CSc2ccc(Cl)cc2)nc(Nc2ccc(F)cc2)n1` stands 75% (active).
In the case of `CCC1CCCCN1S(=O)(=O)Cc1ccccc1Cl` (configuration not stated), the activation is -1.25%.
Under `COc1cc(NC(=O)c2[nH]cnc2C(N)=O)cc(C(=O)Nc2cccc(C(F)(F)F)c2)c1` stands -2.27%; under `COc1cc(NC(=O)c2cncc(-c3ccc(C#N)cc3)c2)cc(C(=O)Nc2cccc(C(F)(F)F)c2)c1`, 125% (active).
Under `CC(=NCc1ccc2c(c1)OCO2)C1=C(O)c2ccccc2C1=O` stands 1.05%; under `CCCCCC(=O)NC(=S)NNC(=O)c1ccc([N+](=O)[O-])cc1`, 1.01%; under `CN1CCN(CCCNC(=O)c2ccc(/C=C3\Oc4ccccc4N(Cc4ccc(Cl)cc4)C3=O)cc2)CC1`, 13.7%.
Under `N#Cc1ccc(Oc2ccc(C(F)(F)F)cc2NC(=O)c2ccc(F)cc2)cc1` stands 0.22%.
As for `O=S(=O)(/N=C(/Nc1ccccn1)c1ccccc1)c1ccc(Cl)cc1`, the activation is 0.4%.
The figure for `CCCCN(CC)C(=S)Nc1ccc2nc3n(c(=O)c2c1)CCCCC3` is 1.45%; for `CC(=O)N1CC(C)c2scc(C)[n+]2-c2ccccc21` (configuration not stated) it is -0.83%.
The figure for `CCOC(=O)/C=c1\s/c(=C\c2ccc(C#N)cc2)c(=O)n1CC(=O)Nc1cccc(C)c1C` is 217% (active); for `C=CCn1c(SCc2ccccc2)nc2c1c(=O)[nH]c(=O)n2C` it is 5.46%; for `CCN(CC(=O)NCc1ccc(Cl)cc1)C(=O)CSc1ccccc1` it is -3.45%.
Turning to `O=C(/C=C/c1ccc(N2CCOCC2)cc1)c1ccccc1`, the activation is 2.92%.
Under `Cc1ccc(-c2nnc(-c3ccc(NC(=O)c4cccs4)cc3)o2)cc1` stands 198% (active); under `CC(C)(C)OC(=O)C[C@H]1C/C=C\C[C@@H](CC(=O)N[C@H](CO)Cc2ccccc2)C(=O)NC[C@@H](c2ccccc2)OC1=O`, 5.5%; under `C=CCO/N=C(\C)c1c(O)c(C)c(-c2ccccc2)n(-c2ccccc2)c1=O`, -1.96%.
As to `COc1ccc(OC)c(S(=O)(=O)N2CCCC(C(=O)N3CCC(C(N)=O)CC3)C2)c1` (configuration not stated), the activation was 0.16%.
The figure for `CSc1nc2c(c(=O)[nH]1)C(c1cccc(Cl)c1Cl)CC(=O)N2` (configuration not stated) is -1.96%; for `CCCc1nc2ccccc2c(=O)n1NC(=O)c1c(O)c2ccccc2[nH]c1=O` it is -2.34%; for `O=C(COC(=O)/C=C/c1cn(-c2ccccc2)nc1-c1cccnc1)Nc1ccc(Cl)cc1Cl` it is 43.9% (active).
Under `Cc1ccc(N2C(=O)CC(N3CCSCC3)C2=O)c(C)c1` (configuration not stated) stands 2.27%; under `CC(=O)c1ccc(Oc2cc(C)nc(-n3nc(C)cc3C)n2)cc1`, 16.4%; under `COc1ccc(C(=O)COC(=O)COc2ccc(C)c(C)c2)cc1`, 0.09%.
Under `Cc1cccc(Nc2nc3c(S(=O)(=O)c4ccccc4)nnn3c3ccccc23)c1C` stands 94% (active); under `COc1ccc2sc(N(CCCN(C)C)C(=O)c3ccc(S(=O)(=O)N(C)C4CCCCC4)cc3)nc2c1`, 1.32%.
As for `Cc1ccc(-c2ccc(/C=C(\C#N)C(N)=S)o2)c([N+](=O)[O-])c1`, the activation is -0.81%.
As to `CCCCCCCCCCOC(=O)Cn1c(COc2ccc(C)cc2)[n+](C)c2ccccc21`, the activation is 41.7% (active).
As to `Cc1noc(C)c1CSCC(=O)N(CCC(C)C)c1c(N)n(Cc2ccccc2)c(=O)[nH]c1=O`, the activation was -4.01%.
Under `O=C(CCCCCn1c(=S)[nH]c2cc3c(cc2c1=O)OCO3)N1CCN(c2ccc(F)cc2)CC1` stands 38.5% (active).
`CCOC(=O)c1c(NC(=O)CNC2CCCc3ccccc32)sc(C(N)=O)c1C` (configuration not stated): the activation was 39.6% (active).
`CCCNC(=O)CCn1nc(-c2ccccc2)c2ccccc2c1=O`: the activation was 1.25%.
The figure for `COc1ccc(Nc2cc(C)nc(-n3nc(C)cc3C)n2)cc1` is 121% (active); for `Nc1ccc(S(=O)(=O)Nc2nccc(/C=C/c3ccc(Br)s3)n2)cc1` it is -1.07%.
Under `Cc1ccc(SCC(=O)NC(=O)NCc2ccco2)c(C)c1` stands 1.4%; under `O=C(COC(=O)Cc1ccc(Br)cc1)Nc1c(F)c(F)c(F)c(F)c1F`, 0.94%.
The figure for `CN(c1cccc(NC(=O)Nc2ccc(Cl)cc2)c1)S(C)(=O)=O` is 33.6% (active); for `CCOC(=O)c1c(NC(=O)c2ccc(S(=O)(=O)N(C)CC3CCCO3)cc2)sc2c1CC(C)(C)NC2(C)C` (configuration not stated) it is -6.05%; for `O=C(NCc1ccc(Cl)cc1)C(=O)NCC1CCCN1S(=O)(=O)c1cccs1` (configuration not stated) it is -4.11%.
Consider `COc1cc(C(=O)NCC(c2ccco2)N2CCCC2)ccc1OCc1ccccc1` (configuration not stated), for which the activation was -1.2%.
The figure for `O=C(O)CCC(=O)NCc1ccc(C(=O)O)cc1` is -0.32%.
The figure for `CC(=O)C1(C)N(O)C(C)(C)C(c2cccs2)=[N+]1[O-]` (configuration not stated) is -1.47%; for `Cc1ccc(CN2CCN(/N=C/c3cccnc3)CC2)c(C)c1` it is 1.33%.
The figure for `C=CCN(CC=C)S(=O)(=O)c1ccc(C(=O)Nc2nc3c(s2)CCc2ccccc2-3)cc1` is 35.1% (active); for `COCCCNc1nc2c(-c3cccc(C)c3)nnn2c2ccc(Cl)cc12` it is 26.4%.
